Measurements taken from ChEMBL document CHEMBL3739256, “Design, Synthesis, and Biological Evaluation of 1,2-Dihydroisoquinolines as HIV-1 Integrase Inhibitors” (ACS Med Chem Lett, 2015).

What was measured:
[1] = Cytotoxicity against human TZM-bl cells after 48 hrs by Cell-titerGlo assay; assay type: cell-based
[2] = molecular target: Human immunodeficiency virus type 1 integrase (Human immunodeficiency virus 1, UniProt Q7ZJM1); test: Inhibition of HIV-1 integrase strand transfer activity preincubated for 30 mins followed by addition of FITC-labelled dsDNA for 1 hr by microplate reader analysis
[3] = molecular target: Human immunodeficiency virus type 1 integrase (Human immunodeficiency virus 1, UniProt Q7ZJM1, G140S); test: Inhibition of HIV-1 integrase G140S mutant strand transfer activity preincubated for 30 mins followed by addition of FITC-labelled dsDNA for 1 hr by microplate reader analysis
[4] = test system: Human immunodeficiency virus 1; test: Antiviral activity against HIV-1 infected in human TZM-bl cells assessed as inhibition of viral replication for 48 hrs by bright-Glo luciferase assay; assay type: functional, organism-based; details: Human immunodeficiency virus 1, TZM-bl
Method in brief: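 Antiviral screen in TZM-bl cells, a HeLa clone engineered to express CD4 and CCR5 receptors. Activity is reported as EC50 in μM.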

[5] = Therapeutic index, ratio of CC50 for human TZM-bl cells to EC50 for HIV-1 infected in TZM-bl cells; assay type: cell-based; details: read-out: Ratio CC50/EC50
Method in brief: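 Index calculated as CC50/EC50, both measured in TZM-bl cells; CC50 is cell-based cytotoxicity at 48 h.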

[6] = Cytotoxicity against human Jurkat cells after 48 to 72 hrs by MTT assay; assay type: cell-based
[7] = test system: Human immunodeficiency virus 1; test: Antiviral activity against HIV-1 NL4-3 infected in human jurkat cells assessed as decrease in p24 level at 10 uM after 48 hrs by western blot analysis; assay type: functional; details: Human immunodeficiency virus 1, NL4-3, Jurkat
Method in brief: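 Jurkat cells were treated with compound at 10 μM or left untreated, then infected at MOI 1 with VSV-G-pseudotyped pNL4-3 (WT HIV-1). Supernatants were pelleted, solubilized in lysis buffer and probed on Western blot with a p24 antibody. Band intensity was quantified by densitometry as percent p24 relative to the untreated infected control, with significance at p < 0.05.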

Chain of Human immunodeficiency virus type 1 integrase (Human immunodeficiency virus 1, UniProt Q7ZJM1, G140S) (Q7ZJM1 entry or part of it G140S): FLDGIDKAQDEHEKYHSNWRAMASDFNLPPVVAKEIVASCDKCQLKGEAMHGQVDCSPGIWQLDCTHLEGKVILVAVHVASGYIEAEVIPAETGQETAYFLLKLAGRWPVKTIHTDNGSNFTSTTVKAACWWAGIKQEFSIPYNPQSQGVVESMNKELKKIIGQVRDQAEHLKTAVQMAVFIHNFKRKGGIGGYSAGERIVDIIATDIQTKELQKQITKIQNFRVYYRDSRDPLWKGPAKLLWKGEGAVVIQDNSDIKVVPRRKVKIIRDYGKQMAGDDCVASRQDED
Chain of Human immunodeficiency virus type 1 integrase (Human immunodeficiency virus 1, UniProt Q7ZJM1) (Q7ZJM1 whole entry): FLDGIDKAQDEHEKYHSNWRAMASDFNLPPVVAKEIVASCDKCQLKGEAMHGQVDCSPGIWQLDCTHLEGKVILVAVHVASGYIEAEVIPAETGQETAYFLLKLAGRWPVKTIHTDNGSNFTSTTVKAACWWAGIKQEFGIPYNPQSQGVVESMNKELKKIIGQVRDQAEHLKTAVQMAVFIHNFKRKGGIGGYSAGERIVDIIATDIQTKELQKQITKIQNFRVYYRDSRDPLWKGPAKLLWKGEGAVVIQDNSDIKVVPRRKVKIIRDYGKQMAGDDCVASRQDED

| Compound | CC50 at 48 h [1] | IC50 [2] | IC50 [3] | EC50 [4] | selectivity ratio [5] | CC50 [6] | inhibition at 10 µM [7] |
| --- | --- | --- | --- | --- | --- | --- | --- |
| COc1ccc(C2=Cc3ccc(F)cc3C(CC(=O)C(C)O)N2c2ccc(C)cc2)cc1 (stereo not drawn) | 12.7 µM | 10.6 µM | 12.7 µM | – | – | – | – |
| COc1ccc(C2=Cc3ccc(F)cc3C(CC(C)=O)N2c2ccc(O)cc2)cc1 (stereo not drawn) | 60.5 µM | 12 µM | 14 µM | 21.4 µM | 2.8 | – | – |
| Cc1ccc(C2=Cc3ccccc3C(C[N+](=O)[O-])N2c2ccc(F)cc2)cc1 (stereo not drawn) | 21.5 µM | – | – | 16.5 µM | 1.3 | 51.2 µM | – |
| COc1ccc(C2=Cc3ccc(F)cc3C(C[N+](=O)[O-])N2c2ccc(Cl)cc2)cc1 (stereo not drawn) | 32.2 µM | 0.7 µM | 0.8 µM | 0.03 µM | 1070 | 20.3 µM | 91% |
| O=[N+]([O-])CC1c2cc([N+](=O)[O-])ccc2C=C(c2ccccc2)N1c1ccc(Cl)cc1 (stereo not drawn) | 26 µM | 3.1 µM | 3 µM | 1.15 µM | 22.6 | 24.9 µM | – |
| Cc1nnc(C(=O)NC(C)(C)c2nc(C(=O)NCc3ccc(F)cc3)c(O)c(=O)n2C)o1 | > 200 µM | – | – | 0.15 µM | – | > 120 µM | 92% |
| COc1ccc(C2=Cc3ccc([N+](=O)[O-])cc3C(CC(C)=O)N2c2ccc(F)cc2)cc1 (stereo not drawn) | 7.7 µM | 0.46 µM | 0.64 µM | 36.3 µM | 0.2 | 16.4 µM | – |
| COc1ccc(C2=Cc3ccc([N+](=O)[O-])cc3C(CC(C)=O)N2c2ccc(O)cc2)cc1 (stereo not drawn) | 23.5 µM | 6.6 µM | 7.6 µM | 31.4 µM | 0.7 | – | – |
| COc1ccc(C2=Cc3ccc(F)cc3C(CC(=O)CO)N2c2ccc(O)cc2)cc1 (stereo not drawn) | 47.7 µM | 22.1 µM | 20.1 µM | 24.4 µM | 1.9 | – | – |
| COc1ccc(C2=Cc3ccc(F)cc3C(CC(=O)CO)N2c2ccc(C)cc2)cc1 (stereo not drawn) | 23.7 µM | 15.1 µM | 14.1 µM | 28.4 µM | 0.8 | – | – |
| COc1ccc(C2=Cc3ccc(F)cc3C(CC(=O)C(C)O)N2c2ccc(Cl)cc2)cc1 (stereo not drawn) | 9.9 µM | 11.8 µM | 10.8 µM | – | – | – | – |
| COc1ccc(C2=Cc3ccc([N+](=O)[O-])cc3C(CC(C)=O)N2c2ccc(C)cc2)cc1 (stereo not drawn) | 10.6 µM | 0.6 µM | 0.65 µM | 26.3 µM | 0.4 | 33.1 µM | – |
| COc1ccc(C2=Cc3ccc(OC)cc3C(C[N+](=O)[O-])N2c2ccccc2)cc1 (stereo not drawn) | 29.4 µM | – | – | 10.5 µM | 2.8 | 22.1 µM | – |
| COc1ccc(C2=Cc3ccc(F)cc3C(CC(C)=O)N2c2ccc([N+](=O)[O-])cc2)cc1 (stereo not drawn) | 11.2 µM | – | – | – | – | – | – |
| COc1ccc(C2=Cc3ccc(F)cc3C(CC(=O)C(C)O)N2c2ccc(F)cc2)cc1 (stereo not drawn) | 14 µM | 7.9 µM | 8 µM | 11.7 µM | 1.1 | 1.81 µM | – |
| O=[N+]([O-])CC1c2ccccc2C=C(c2ccccc2)N1c1ccccc1 (stereo not drawn) | 10.3 µM | – | – | 15.6 µM | 0.6 | 42.3 µM | – |
| COc1ccc(C2=Cc3ccc(F)cc3C(CC(=O)C(C)O)N2c2ccc(O)cc2)cc1 (stereo not drawn) | 50.9 µM | 25.2 µM | 25 µM | 19.7 µM | 2.5 | – | – |
| COc1ccc(C2=Cc3ccc(F)cc3C(CC(=O)CO)N2c2ccc([N+](=O)[O-])cc2)cc1 (stereo not drawn) | 46.4 µM | 0.82 µM | 46.4 µM | 10.4 µM | 4.4 | 57.1 µM | 70.9% |
| COc1ccc(C2=Cc3ccc(F)cc3C(CC(=O)CO)N2c2ccc(C#N)cc2)cc1 (stereo not drawn) | 39.7 µM | 7.6 µM | 7 µM | 29.1 µM | 1.3 | – | – |
| COc1ccc(C2=Cc3ccc(F)cc3C(CC(=O)CO)N2c2ccc(Cl)cc2)cc1 (stereo not drawn) | 8.5 µM | 17.9 µM | 14.9 µM | 26.4 µM | 0.3 | – | – |
| COc1ccc(C2=Cc3ccc(F)cc3C(CC(=O)C(C)O)N2c2ccc([N+](=O)[O-])cc2)cc1 (stereo not drawn) | 10.1 µM | 5.2 µM | 5.5 µM | 12.7 µM | 0.7 | 6.1 µM | – |
| COc1ccc(C2=Cc3ccc(F)cc3C(CC(C)=O)N2c2ccc(C#N)cc2)cc1 (stereo not drawn) | – | – | 20 µM | – | – | – | – |
| COc1ccc(C2=Cc3ccc(F)cc3C(CC(=O)C(C)O)N2c2ccc(C#N)cc2)cc1 (stereo not drawn) | 24.1 µM | 22.2 µM | 22 µM | 18.7 µM | 1.2 | – | – |
| COc1ccc(C2=Cc3ccc([N+](=O)[O-])cc3C(CC(C)=O)N2c2ccc(C#N)cc2)cc1 (stereo not drawn) | 15.4 µM | 2.9 µM | 2.8 µM | 22.5 µM | 0.6 | – | – |
